Measurements from different studies.
Each line is one published result; the experiments were not run side by side.
Organism: Escherichia coli
Read-out: microbial growth

| SMILES | technique | cells | strain | time | MIC |
| --- | --- | --- | --- | --- | --- |
| CN(C)[C@@H]1C(O)=C(C(N)=O)C(=O)[C@@]2(O)C(O)=C3C(=O)c4c(O)cccc4[C@@](C)(O)[C@H]3C[C@@H]12 | broth dilution | – | ATCC25922 | – | 16 µg/mL |
| Cc1[nH]c(C(=O)Nc2ccc(-c3n[nH]c(=O)o3)cc2N2CCC[C@H](N)C2)c(Cl)c1Cl.Cl | broth dilution | – | ATCC25922 | – | 16 µg/mL |
| O=C(C=Cc1ccc(O)c(O)c1)OCc1ccccc1 | broth dilution | – | ATCC25922 | – | 8 µg/mL |
| O=C(O)c1cn(C2CC2)c2cc(N3CCNCC3)c(F)cc2c1=O | – | K12 | MG1655 | – | 2 µM |
| Cc1[nH]c(C(=O)Nc2ccc(C(=O)NCc3n[nH]c(=O)o3)cc2N2CCNCC2)c(Cl)c1Cl.Cl | broth dilution | – | ATCC25922 | – | > 32 µg/mL |
| COc1ccc(C2c3c(C)nn(-c4ccccc4)c3NN2C(=O)c2ccncc2)cc1 (centres unmarked) | – | – | MTCC739 | 24 h | 32 µg/mL |
| CCC(C)CCCC(=O)N[C@@H](CCN)C(=O)N[C@H](C(=O)N[C@@H](CCN)C(=O)N[C@H]1CCNC(=O)[C@H]([C@@H](C)O)NC(=O)[C@H](CCN)NC(=O)[C@H](CCN)NC(=O)[C@H](CC(C)C)NC(=O)[C@@H](CC(C)C)NC(=O)[C@H](CCN)NC1=O)[C@@H](C)O (some centres unmarked) | broth dilution | – | – | – | 0.25 µg/mL |
| O=C(N[C@H](CO)[C@H](O)c1ccc([N+](=O)[O-])cc1)C(Cl)Cl | – | – | – | 24 h | 2.5 to 5 µM |
| Cc1[nH]c(C(=O)Nc2ccc(C(=O)NCc3n[nH]c(=O)o3)cc2N2CCN(C(=O)OC(C)(C)C)CC2)c(Cl)c1Cl | broth dilution | – | ATCC25922 | – | > 32 µg/mL |
| CC(O)CSc1nnc(COc2ccc(Cl)cc2Br)n1-c1ccccc1 (centres unmarked) | – | – | – | – | 20500 µg/mL |
| Cl.N[C@@H]1CCN(c2cc(C(=O)NCC(=O)O)ccc2NC(=O)c2cc(Br)c(Br)[nH]2)C1 | broth dilution | – | ATCC25922 | – | > 32 µg/mL |
| C[C@@H](O)[C@H]1C(=O)N2C(C(=O)O)=C(SCCNC=N)C[C@H]12 | broth dilution | – | – | – | ≤ 0.06 µg/mL |
| Cc1nn(-c2ccccc2)c2c1C(c1ccc(Cl)cc1)N(C(=O)c1ccncc1)N2 (centres unmarked) | – | – | MTCC739 | 24 h | > 100 µg/mL |
| CC(O)CSc1nnc(Cn2cnc3c2c(=O)n(C)c(=O)n3C)n1-c1ccccc1 (centres unmarked) | – | – | – | – | 15000 µg/mL |
| Cc1[nH]c(C(=O)Nc2ccc(C(=O)NCC(=O)O)cc2N2CCN(C(=O)OC(C)(C)C)CC2)c(Cl)c1Cl | broth dilution | – | ATCC25922 | – | > 32 µg/mL |
| Cc1nn(-c2ccccc2)c2c1C(c1ccco1)N(C(=O)c1ccncc1)N2 (centres unmarked) | – | – | MTCC739 | 24 h | 64 µg/mL |
| CN(C)c1cc(NC(=O)CNC(C)(C)C)c(O)c2c1C[C@H]1C[C@H]3[C@H](N(C)C)C(O)=C(C(N)=O)C(=O)[C@@]3(O)C(O)=C1C2=O | broth dilution | – | – | – | ≤ 0.06 µg/mL |
| Nc1ccccc1OC(=O)C=Cc1ccc(O)c(O)c1 | broth dilution | – | ATCC25922 | – | 8 µg/mL |
| C[C@H]1COc2c(N3CCN(C)CC3)c(F)cc3c(=O)c(C(=O)O)cn1c23 | – | – | BW25113 | – | 0.16 µg/mL |
| Cc1[nH]c(C(=O)Nc2ccc(C(=O)NCC(=O)O)cc2N2CC[C@H](NC(=O)OC(C)(C)C)C2)c(Cl)c1Cl | broth dilution | – | ATCC25922 | – | > 32 µg/mL |
